Test results reported in ChEMBL document CHEMBL1250479, “Biological diversity from a structurally diverse library: systematically scanning conformational space using a pyranose scaffold” (J Med Chem, 2010).

How the values were obtained:
[1] = molecular target: T1, Melanin-concentrating hormone receptor 1 (Homo sapiens, UniProt Q99705); assay: Displacement of [I125I]MCH from human MCH1 receptor expressed in CHO cells by scintillation counting; type: cell-based
Summary of the method: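 SPA competition on membranes of CHO cells stably expressing human MCH1, premixed with WGA-PVT beads (0.25 mg/well). Test compound was added at increasing concentrations with [125I]-MCH in HEPES pH 7.4 buffer containing CaCl2, MgCl2 and 0.2% BSA, incubated 2 h at room temperature, then scintillation-counted. Phe-(D)Tyr-MCH served as reference ligand; IC50 came from sigmoidal dose-response fits.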

[2] = molecular target: Somatostatin receptor type 5 (Homo sapiens, UniProt P35346); assay: Displacement of [125I]iodotyrosyl from human SST5 receptor expressed in CHO cells; type: cell-based
Sequence of Somatostatin receptor type 5 (P35346 whole entry): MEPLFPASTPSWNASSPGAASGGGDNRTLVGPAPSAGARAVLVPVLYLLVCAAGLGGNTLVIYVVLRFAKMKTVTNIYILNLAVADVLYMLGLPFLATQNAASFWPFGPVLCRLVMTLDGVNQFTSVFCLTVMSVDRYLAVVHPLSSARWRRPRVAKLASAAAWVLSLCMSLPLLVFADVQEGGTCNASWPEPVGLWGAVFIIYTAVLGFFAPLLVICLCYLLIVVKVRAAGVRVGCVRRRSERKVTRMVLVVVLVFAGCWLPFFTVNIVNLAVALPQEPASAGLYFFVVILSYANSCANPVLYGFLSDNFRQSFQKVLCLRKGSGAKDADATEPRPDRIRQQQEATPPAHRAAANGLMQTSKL
Summary of the method: (§1)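 Membranes from CHO cells stably expressing cloned human sst1–5 were used at 2 µg protein/well (sst1), 0.2 (sst2) or 0.7 (sst3, sst4, sst5). After GF/B filtration, bound label was counted. Nonspecific binding used 1 µM SST28; Ki came from single-site fits with known Kd; tested once in duplicate.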

[3] = molecular target: Somatostatin receptor type 2 (Homo sapiens, UniProt P30874); assay: Displacement of [125I]iodotyrosyl from human SST2 receptor expressed in CHO cells; type: cell-based; summary of the method: as §1
Sequence of Somatostatin receptor type 2 (P30874 whole entry): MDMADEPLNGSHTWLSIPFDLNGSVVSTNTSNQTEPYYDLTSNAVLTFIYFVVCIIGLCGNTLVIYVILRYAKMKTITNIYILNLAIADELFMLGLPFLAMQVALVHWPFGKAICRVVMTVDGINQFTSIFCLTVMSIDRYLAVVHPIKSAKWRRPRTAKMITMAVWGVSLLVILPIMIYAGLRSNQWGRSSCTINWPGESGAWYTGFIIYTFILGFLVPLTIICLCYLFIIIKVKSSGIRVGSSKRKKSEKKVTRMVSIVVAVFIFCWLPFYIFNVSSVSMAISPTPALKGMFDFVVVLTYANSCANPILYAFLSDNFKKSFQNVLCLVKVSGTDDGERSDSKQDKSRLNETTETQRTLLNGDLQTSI

[4] = molecular target: Somatostatin receptor type 3 (Homo sapiens, UniProt P32745); assay: Displacement of [125I]iodotyrosyl from human SST3 receptor expressed in CHO cells; type: cell-based; summary of the method: as §1
Sequence of Somatostatin receptor type 3 (P32745 whole entry): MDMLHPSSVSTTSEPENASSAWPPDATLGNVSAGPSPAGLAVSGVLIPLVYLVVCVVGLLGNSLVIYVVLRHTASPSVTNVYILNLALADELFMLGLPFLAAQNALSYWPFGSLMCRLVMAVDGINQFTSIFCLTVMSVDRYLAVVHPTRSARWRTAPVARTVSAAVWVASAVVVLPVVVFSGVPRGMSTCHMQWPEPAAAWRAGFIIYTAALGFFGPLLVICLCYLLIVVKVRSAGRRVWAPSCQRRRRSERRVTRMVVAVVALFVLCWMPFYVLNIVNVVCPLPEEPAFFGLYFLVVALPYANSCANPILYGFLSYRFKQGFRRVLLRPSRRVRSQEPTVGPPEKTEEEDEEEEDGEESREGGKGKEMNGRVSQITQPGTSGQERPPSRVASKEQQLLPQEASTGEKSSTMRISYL

[5] = molecular target: Somatostatin receptor type 4 (Homo sapiens, UniProt P31391); assay: Displacement of [125I]iodotyrosyl from human SST4 receptor expressed in CHO cells; type: cell-based; summary of the method: as §1
Sequence of Somatostatin receptor type 4 (P31391 whole entry): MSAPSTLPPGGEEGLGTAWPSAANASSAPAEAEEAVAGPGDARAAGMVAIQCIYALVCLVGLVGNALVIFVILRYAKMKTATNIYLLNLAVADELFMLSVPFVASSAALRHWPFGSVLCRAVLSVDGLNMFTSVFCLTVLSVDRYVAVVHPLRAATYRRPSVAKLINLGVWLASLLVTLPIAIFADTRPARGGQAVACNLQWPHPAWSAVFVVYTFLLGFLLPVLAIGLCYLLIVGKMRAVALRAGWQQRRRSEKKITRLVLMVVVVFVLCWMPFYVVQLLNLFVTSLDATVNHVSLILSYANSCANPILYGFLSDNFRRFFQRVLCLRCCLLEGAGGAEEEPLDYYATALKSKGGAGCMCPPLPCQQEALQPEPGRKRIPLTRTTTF

[6] = molecular target: Somatostatin receptor type 1 (Homo sapiens, UniProt P30872); assay: Displacement of [125I]iodotyrosyl from human SST1 receptor expressed in CHO cells; type: cell-based; summary of the method: as §1
Sequence of Somatostatin receptor type 1 (P30872 whole entry): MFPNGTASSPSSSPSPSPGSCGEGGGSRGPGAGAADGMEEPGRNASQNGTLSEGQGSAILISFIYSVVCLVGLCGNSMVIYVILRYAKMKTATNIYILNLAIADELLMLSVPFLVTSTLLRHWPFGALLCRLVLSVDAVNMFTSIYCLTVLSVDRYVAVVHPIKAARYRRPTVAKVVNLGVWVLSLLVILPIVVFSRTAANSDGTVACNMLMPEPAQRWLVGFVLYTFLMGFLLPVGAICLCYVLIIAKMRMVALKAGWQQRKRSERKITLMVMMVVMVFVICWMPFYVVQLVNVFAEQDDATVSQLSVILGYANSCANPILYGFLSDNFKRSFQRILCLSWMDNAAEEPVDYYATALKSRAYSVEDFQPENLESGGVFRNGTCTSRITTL

[7] = molecular target: T1, Melanin-concentrating hormone receptor 1; assay: Displacement of [I125I]MCH from human MCH1 receptor expressed in CHO cells (empty) by scintillation counting; conditions: 3 uM

T1 sequence (Q99705 whole entry): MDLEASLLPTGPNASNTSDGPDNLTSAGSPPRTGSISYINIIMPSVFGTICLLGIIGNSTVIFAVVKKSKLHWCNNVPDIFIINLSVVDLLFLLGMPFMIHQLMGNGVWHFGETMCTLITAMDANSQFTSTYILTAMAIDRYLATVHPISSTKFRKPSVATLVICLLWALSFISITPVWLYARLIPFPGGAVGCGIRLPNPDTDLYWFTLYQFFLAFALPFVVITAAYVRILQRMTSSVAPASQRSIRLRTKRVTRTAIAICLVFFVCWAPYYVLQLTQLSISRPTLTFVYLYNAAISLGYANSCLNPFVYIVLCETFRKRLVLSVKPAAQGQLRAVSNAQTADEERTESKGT

`COC[C@H]1O[C@@H](OCc2ccc3ccccc3c2)[C@H](NC(=O)CCCN=C(N)N)[C@@H](OCc2ccc(Cl)cc2)[C@@H]1O` was tested, and the IC50 [1] was 1.75 µM.

Compound `COC[C@H]1O[C@H](OCc2ccc(Cl)cc2)[C@H](NC(=O)CCCN=C(N)N)[C@@H](OCc2ccc3ccccc3c2)[C@@H]1O` has an IC50 [1] of 0.45 µM.

With `COC[C@H]1OC(OCc2ccc3ccccc3c2)[C@H](NC(=O)CCCN=C(N)N)[C@@H](OCc2ccc(Cl)cc2)[C@@H]1O` (some centres undefined) the Ki [1] was 1.8 µM.

Compound `COC[C@H]1O[C@H](OCc2ccc3ccccc3c2)[C@H](NC(=O)CCCN=C(N)N)[C@@H](OCc2ccc3ccccc3c2)[C@@H]1O` has an IC50 [1] of 1.16 µM.

`COC[C@H]1OC(OCCc2ccccc2)[C@H](NC(=O)CCN)C(OCc2ccc3ccccc3c2)[C@@H]1O` (some centres undefined) showed an IC50 [2] of 0.16 µM.

Work on `COC[C@H]1OC(OCc2ccc3ccccc3c2)[C@H](NC(=O)CN=C(N)N)[C@@H](OCc2ccc(Cl)cc2)[C@@H]1O` (some centres undefined) yielded a Ki [1] of 6.6 µM.

For `COC[C@H]1O[C@H](OCc2ccc3ccccc3c2)[C@H](NC(=O)CCCN)[C@H](OCc2ccc(Cl)cc2)[C@@H]1O`, the IC50 [3] was greater than 10 µM, the IC50 [2] was 0.07 µM and the IC50 [4] was 0.5 µM. The IC50 [5] was greater than 10 µM and the IC50 [6] was greater than 10 µM.

Compound `COC[C@H]1O[C@@H](OCc2ccc3ccccc3c2)[C@H](NC(=O)CCCN)[C@@H](OCc2ccc(Cl)cc2)[C@@H]1O` has an IC50 [3] greater than 10 µM, an IC50 [2] of 0.05 µM and an IC50 [5] greater than 10 µM. For the same compound, the IC50 [6] was greater than 10 µM.

`COC[C@H]1O[C@@H](OCc2ccc(Cl)cc2)[C@H](NC(=O)CCCN=C(N)N)[C@@H](OCc2ccc(Cl)cc2)[C@@H]1O` gave an IC50 [1] of 1.66 µM.

Compound `CS[C@@H]1O[C@H](COCc2ccccc2)[C@@H](O)[C@@H](OCc2ccc3ccccc3c2)[C@H]1NC(=O)CCN=C(N)N` has an IC50 [5] of 0.18 µM.

With `COC[C@H]1OC(OCc2ccc3ccccc3c2)[C@H](NC(=O)CCN=C(N)N)[C@@H](OCc2ccc3ccccc3c2)[C@@H]1O` (some centres undefined) the Ki [1] was 6.3 µM.

`CS[C@@H]1O[C@H](COCc2ccc(Cl)cc2)[C@@H](O)[C@@H](OCc2ccc3ccccc3c2)[C@H]1NC(=O)CCCN=C(N)N` showed an IC50 [5] of 0.72 µM.

For `COC[C@H]1O[C@H](OCCc2ccccc2)[C@H](NC(=O)CCCN)[C@H](OCc2ccc3ccccc3c2)[C@@H]1O`, the IC50 [3] was 6.1 µM, the IC50 [2] was 0.2 µM and the IC50 [4] was 8.4 µM. For the same compound, the IC50 [5] was greater than 10 µM and the IC50 [6] was greater than 10 µM.

Work on `CS[C@@H]1O[C@H](COCc2ccccc2)[C@@H](O)[C@@H](OCc2ccc3ccccc3c2)[C@H]1NC(=O)CCN` yielded an IC50 [5] of 0.66 µM.

With `COC[C@H]1O[C@H](OCc2ccc3ccccc3c2)[C@H](NC(=O)CCCN=C(N)N)[C@@H](OCc2ccc(Cl)cc2)[C@@H]1O` the IC50 [1] was 0.92 µM.

With `COC[C@H]1OC(OCc2ccc(Cl)cc2)[C@H](NC(=O)CCCN=C(N)N)[C@@H](OCc2ccc3ccccc3c2)[C@@H]1O` (some centres undefined) the Ki [1] was 2.6 µM.

With `COC[C@H]1OC(OCc2ccc(Cl)cc2)[C@H](NC(=O)CCCN=C(N)N)[C@@H](OCc2ccc(Cl)cc2)[C@@H]1O` (some centres undefined) the Ki [1] was 1.2 µM.

In the case of `COC[C@H]1O[C@@H](OCc2ccc3ccccc3c2)[C@H](NC(=O)CCN)[C@@H](OCc2ccc3ccccc3c2)[C@@H]1O`, the IC50 [3] is reported as 0.65 µM, the IC50 [2] is reported as 0.02 µM and the IC50 [4] is reported as 0.38 µM. For the same compound, the IC50 [5] was 4 µM and the IC50 [6] was 2.8 µM.

Work on `COC[C@H]1OC(OCCc2ccccc2)[C@H](NC(=O)CCCN=C(N)N)[C@@H](OCc2ccc(Cl)cc2)[C@@H]1O` (some centres undefined) yielded a Ki [1] of 3.5 µM.

In the case of `CS[C@@H]1O[C@H](COCc2ccc3ccccc3c2)[C@@H](O)[C@@H](OCc2ccc3ccccc3c2)[C@H]1NC(=O)CCN`, the IC50 [5] is reported as 0.44 µM.

With `COC[C@H]1O[C@H](OCc2ccc(Cl)cc2)[C@H](NC(=O)CCCN=C(N)N)[C@@H](OCc2ccc(Cl)cc2)[C@@H]1O` the IC50 [1] was 0.12 µM.

Compound `COC[C@H]1OC(OCc2ccc3ccccc3c2)[C@H](NC(=O)CCCN=C(N)N)[C@@H](OCc2ccc3ccccc3c2)[C@@H]1O` (some centres undefined) has a Ki [1] of 5.1 µM.

`COC[C@H]1O[C@@H](OCCc2ccccc2)[C@H](NC(=O)CCCN)[C@@H](OCc2ccc3ccccc3c2)[C@@H]1O` showed an IC50 [3] of 3.32 µM, an IC50 [2] of 0.18 µM and an IC50 [4] of 1.32 µM. It also gave an IC50 [5] greater than 10 µM and an IC50 [6] greater than 10 µM.

Work on `CS[C@@H]1O[C@H](COCc2ccc(Cl)cc2)[C@@H](O)[C@@H](OCc2ccc3ccccc3c2)[C@H]1NC(=O)CCN` yielded an IC50 [3] of 0.98 µM, an IC50 [2] of 6 µM and an IC50 [4] of 6.33 µM. The IC50 [5] was 0.43 µM and the IC50 [6] was 9.59 µM.

`COC[C@H]1O[C@H](OCCc2ccccc2)[C@H](NC(=O)CCCN=C(N)N)[C@@H](OCc2ccc(Cl)cc2)[C@@H]1O` gave an IC50 [1] of 0.54 µM.

`COC[C@H]1O[C@@H](OCc2ccc(Cl)cc2)[C@H](NC(=O)CCCN=C(N)N)[C@@H](OCc2ccc3ccccc3c2)[C@@H]1O` gave an IC50 [7] greater than 3 µM.
